Sampled rows, rich in hits. Any-hit rate of the full collection: about 3.3%.
ABCG2 inh – blocks JC-1 efflux by human ABCG2 transporter. Q9UNQ0. inhibition, % at 6.6 µM. IgMXP3 cells, flow cytometry. 190,000 compounds, 0.1% hits;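 active = inhibition above 80%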
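System: two drug-resistant human cell lines, ABCG2 and ABCB1; controls: nicardipine high and DMSO low controls; times: 10 min exposure at 25 °C with rotation, no wash; detection: flow cytometry of retained JC-1 fluorescence; read-out basis: percent efflux inhibition, scaled nicardipine 100% to DMSO 0%; doses: one concentration, 6.6 µM final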
PMI activator – activators of human phosphomannose isomerase; P34949; purified human PMI, coupled resazurin fluorescence, 20 min; stronger effect = higher value; 1 = vehicle control, 0 substrate-free wells; activation factor at 20 µM; 190,000 compounds, 0.005% hits; AID 1214;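 active = activation factor of 2 or more at 20 µM, relative to plate controls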
KCC2 mod – modulators of human KCC2 chloride dependent transport; KCC2 cells, thallium flux FluoZin-2 fluorescence; B-score of Tl+ flux slope (higher = more flux/activation; lower = inhibition) at 10 µM; 190,000 compounds, 2.2% hits; AID 1456;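 active = thallium flux slope and its plate-corrected score both differing from the plate sample mean at a set confidence after two filtering rounds, in either direction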;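 also: slope of fluorescence scaled to starting intensity during 10 to 20 s after thallium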
PMI act satM6P – PMI (human) activation, high substrate; P34949; coupled PMI enzyme assay, resazurin fluorescence, 20 min; stronger effect = higher value; 1 = untreated enzyme, 0 = substrate-free blank; activation factor at 20 µM; 190,000 compounds, 0.34% hits;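 active = activation factor of 2 or more at 20 µM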
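Test system: human phosphomannose isomerase with PGI, G6PDH, diaphorase coupling enzymes / Doses: 20 µM compound, 1% DMSO / Times: enzyme reaction with compound 20 min at room temperature / Measured by: Diaphorase-driven resazurin-to-resorufin fluorescence, excitation 544, emission 590 nm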
ABCB1 block – inhibitors of human ABCB1 transporter, ABCG2 counter-screen. P08183. CCRF-Adr cells, JC-1 efflux, flow cytometry. inhibition, % at 6.6 µM. 190,000 compounds, 0.067% hits; in the data active = inhibition above about 40%;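 also: higher value means more JC-1 retained so stronger ABCB1 efflux block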
ROMK mod – human ROMK K+ channel modulation, primary screen; AID 1918; Tet-inducible ROMK, thallium flux fluorescence; actives lie on both sides; 130,000 compounds, 2% hits; B-score at 10 µM; P48048;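 active = signal ratio slope over the read window, or its plate-corrected B-score, at least 3 SD from the plate mean, either direction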;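 also: B-score of the F/F0 ratio slope over 7 to 12 s after thallium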
KCC2 sec1 – KCC2 (human) modulation, secondary assay | normalised thallium flux (F/F0 slope) at 10 µM | shares compounds with KCC2 mod | 3,700 compounds, 15% hits | HEK293-KCC2, thallium flux, FluoZin2 fluorescence; stronger effect = higher value;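 active = thallium flux slope above the same plate's solvent-only control mean plus 3 SD; inconclusive = the two replicate wells disagree; inactive = no significant difference from solvent-only control wells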
KCC2 bumet counter – thallium flux despite bumetanide block in KCC2 cells, secondary assay 3; shares compounds with KCC2 mod; HEK293-KCC2 + bumetanide/ouabain, thallium flux FluoZin2; stronger effect = higher value; normalized thallium flux at 10 µM; 3,700 compounds, 49% hits; AID 1714;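 active = thallium entry rate above the same plate's blocked-transporter control wells by more than 3 SD; inconclusive = the two repeat wells disagree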;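 also: raw slope of fluorescence over initial fluorescence between 10 and 20 s after thallium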
KCC2 secondary2 – confirmation of human KCC2 transport modulators. shares compounds with KCC2 mod. HEK293-KCC2, thallium flux FluoZin2 fluorescence; actives lie on both sides; F/F0 rise rate, 10–20 s post-thallium. normalized thallium flux at 10 µM. 3,700 compounds, 23% hits. AID 1715;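 active = thallium flux slope more than 3 SD above or below the plate's solvent-only control mean, mostly below; inconclusive = the two repeat wells disagreed; inactive = no significant shift from solvent-only controls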
HEK293 Tl flux – parental HEK flux effect, counter-screen; shares compounds with KCC2 mod; AID 1716; thallium flux rate (normalised fluorescence) at 10 µM; 3,700 compounds, 46% hits; HEK293 parental cells, thallium flux FluoZin2, ouabain; baseline-ratio fluorescence slope, 10–20 s after thallium;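 active = thallium flux rate significantly above the same plate's solvent-only control wells, beyond their mean plus 3 SD; inconclusive = the two replicate wells gave conflicting results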
KCC2 ouabain – modulates human KCC2 on retest with ouabain | shares compounds with KCC2 mod | HEK293-KCC2, thallium flux FluoZin2 fluorescence; bidirectional: low = inhibitor, high = activator | raw Tl+ flux slope (below DMSO = inhibition, above = activation) at 10 µM | 3,700 compounds, 48% hits;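 active = thallium flux slope beyond 3 SD from same-plate DMSO control mean in most replicates, usually higher, sometimes lower; inconclusive = repeat tests gave conflicting results; inactive = no significant difference from controls in most replicates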;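 also: slope of initial-normalized fluorescence between seconds 10 and 20 after thallium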
HEK counter2 – counter-screen for KCC2 modulators: effect in parental HEK293 cells | thallium flux FluoZin-2 fluorescence slope | thallium flux slope at 10 µM | shares compounds with KCC2 mod | 3,700 compounds, 33% hits;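 active = thallium flux slope above the same plate's solvent-control mean plus 3 SD in both duplicate wells; inconclusive = duplicate wells that disagreed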;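 also: run without ouabain in cells lacking the KCC2 cotransporter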
Hits are given with their value; n = inactive; u = inconclusive; x = no result shown.

SMILES | ABCG2 inh | PMI activator | KCC2 mod | PMI act satM6P | ABCB1 block | ROMK mod | KCC2 sec1 | KCC2 bumet counter | KCC2 secondary2 | HEK293 Tl flux | KCC2 ouabain | HEK counter2
O=C(Cc1ccc(Cl)cc1)NNC(=S)NC(=O)c1cccs1 | x | x | 29 | x | x | x | n | 0.045 | 0.037 | 0.034 | 0.037 | 0.027
COc1ccc(C(=O)NC(=S)NCc2ccco2)cc1 | x | x | 6.8 | x | x | n | n | 0.015 | n | u | u | n
OC(CNCc1ccccc1Cl)C(F)(F)F (configuration not stated) | n | n | n | n | n | n | x | x | x | x | x | x
Cc1cc(NC(=O)C2CC(c3ccc(F)cc3)=NO2)n(-c2ccccc2)n1 (configuration not stated) | n | n | x | n | n | x | x | x | x | x | x | x
C=CCOC(=O)C1CC=CCC1C(=O)Oc1ccc(F)cc1F (configuration not stated) | n | n | n | n | n | x | x | x | x | x | x | x
CC1Cc2ccccc2N1C(=O)CSc1nc(-c2ccco2)cc(C(F)(F)F)n1 (configuration not stated) | n | n | x | n | n | n | n | n | n | n | n | n
Cn1nc(-c2ccc(N3CCOCC3)c(NS(=O)(=O)c3ccc(Cl)cc3)c2)c2ccccc2c1=O | n | n | 5.81 | n | n | x | n | n | n | n | n | n
CCc1ccc(/C=C2/SC(N3CCOCC3)=NC2=O)cc1 | x | x | n | x | x | x | x | x | x | x | x | x
COc1ccc2c(c1)O[C@@H](c1cccc(C(F)(F)F)c1)[C@H](O)C2=O | n | n | 8.78 | n | n | n | n | 0.00931 | n | 0.0112 | u | u
C=CCn1c(Cc2cccs2)nnc1SCC(=O)c1ccc2ccccc2c1 | n | n | -5.9 | n | n | x | n | u | 0.027 | n | 0.014 | n
Cc1ccc(NC(=S)N2CCN(Cc3ccccc3)CC2)cc1 | n | n | n | n | n | n | x | x | x | x | x | x
CC(=O)Nc1sc2c(c1C#N)CCCCC2 | n | n | 6.06 | n | n | x | n | n | n | n | n | u
COCCNC(=O)NC12CC3(C)CC(C)(CC(C)(C3)C1)C2 | n | n | n | n | n | x | x | x | x | x | x | x
Cc1cccc(NC(=S)NC(=O)c2ccc(Br)o2)c1C | n | n | 71.4 | n | n | n | 0.05 | 0.1 | 0.0536 | 0.14 | 0.115 | 0.0572
COCCOC(=O)c1[nH]c2c(c1C)C(=O)CC(c1cccs1)C2 (configuration not stated) | n | n | n | n | n | n | x | x | x | x | x | x
Cc1nn(Cc2ccccc2)c2sc(C(=O)N3CCN(Cc4ccc5c(c4)OCO5)CC3)cc12 | n | n | n | n | n | n | x | x | x | x | x | x
CCOC(=O)c1c(NC(=S)N2CCN(C)CC2)sc2c1CCN(C(=O)OCC)C2 | x | x | n | x | x | x | x | x | x | x | x | x
CCCCc1ccc(-n2c(Cc3cccs3)n[nH]c2=S)cc1 | n | n | 58 | n | n | n | n | 0.097 | 0.063 | 0.08 | 0.053 | 0.067
COc1nc(N/N=C/c2ccc(C)cc2)nc(N2CCCCC2)n1 | n | n | n | n | n | x | x | x | x | x | x | x
N#C/C(=C\c1cn(-c2ccccc2)nc1-c1cccnc1)c1nnc2n1CCCCC2 | n | n | x | n | n | n | n | n | 0.0236 | n | u | n

From PubChem BioAssay
